{
  "source": "ChEMBL document CHEMBL1152541",
  "about": "“Staurosporine tethered peptide ligands that target cAMP-dependent protein kinase (PKA): optimization and selectivity profiling” (Bioorg Med Chem, 2009)",
  "key": {"[1]": {"target": "Tyrosine-protein kinase receptor UFO (Homo sapiens) (UniProt P30530)", "assay": "Binding affinity to human AXL at 500 nM by cell-based competition binding assay relative to control in presence of DTT", "in_short": "(§1)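 Kinase binding profiling ran on a commercial (Ambit) competitive binding screen against a panel of 90 kinases. The screen used reducing conditions with 7.5 mM DTT. To withstand the DTT, the bivalent ligand was tested as its amide isostere, with the disulfide replaced. A staurosporine derivative carrying a 3 β-alanine linker was run as the reference compound.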"}, "[2]": {"target": "Serine/threonine-protein kinase pim-2 (Homo sapiens) (UniProt Q9P1W9)", "sequence (Q9P1W9 whole entry, looked up)": "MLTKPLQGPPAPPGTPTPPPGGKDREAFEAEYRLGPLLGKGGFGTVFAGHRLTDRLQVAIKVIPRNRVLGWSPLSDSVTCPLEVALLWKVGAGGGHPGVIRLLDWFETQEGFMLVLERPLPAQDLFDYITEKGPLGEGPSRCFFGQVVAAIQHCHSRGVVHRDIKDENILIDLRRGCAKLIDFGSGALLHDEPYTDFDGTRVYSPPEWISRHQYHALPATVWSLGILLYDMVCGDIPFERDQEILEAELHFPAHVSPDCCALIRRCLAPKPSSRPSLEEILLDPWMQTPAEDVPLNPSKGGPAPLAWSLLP", "assay": "Binding affinity to human PIM2 at 500 nM by cell-based competition binding assay relative to control in presence of DTT"}, "[3]": {"target": "T1, 3-phosphoinositide-dependent protein kinase 1 (Homo sapiens) (UniProt O15530)", "T1 sequence (whole entry)": "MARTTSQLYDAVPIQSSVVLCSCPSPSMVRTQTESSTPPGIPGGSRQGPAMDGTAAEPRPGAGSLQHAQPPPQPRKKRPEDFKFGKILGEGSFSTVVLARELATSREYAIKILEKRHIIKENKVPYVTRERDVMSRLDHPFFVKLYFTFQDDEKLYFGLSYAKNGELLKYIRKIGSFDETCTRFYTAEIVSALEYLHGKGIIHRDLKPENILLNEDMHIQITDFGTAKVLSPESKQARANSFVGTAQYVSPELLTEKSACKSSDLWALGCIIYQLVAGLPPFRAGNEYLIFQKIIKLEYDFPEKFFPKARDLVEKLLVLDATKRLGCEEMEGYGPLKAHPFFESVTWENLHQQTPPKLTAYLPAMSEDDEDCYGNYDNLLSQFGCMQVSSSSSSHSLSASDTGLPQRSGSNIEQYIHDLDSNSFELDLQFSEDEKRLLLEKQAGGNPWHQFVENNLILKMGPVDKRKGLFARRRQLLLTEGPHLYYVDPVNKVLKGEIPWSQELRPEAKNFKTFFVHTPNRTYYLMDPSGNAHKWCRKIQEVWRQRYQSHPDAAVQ", "assay": "Binding affinity to human PDPK1 at 500 nM by cell-based competition binding assay relative to control in presence of DTT"}, "[4]": {"target": "RAC-beta serine/threonine-protein kinase (Homo sapiens) (UniProt P31751)", "sequence (P31751 whole entry)": "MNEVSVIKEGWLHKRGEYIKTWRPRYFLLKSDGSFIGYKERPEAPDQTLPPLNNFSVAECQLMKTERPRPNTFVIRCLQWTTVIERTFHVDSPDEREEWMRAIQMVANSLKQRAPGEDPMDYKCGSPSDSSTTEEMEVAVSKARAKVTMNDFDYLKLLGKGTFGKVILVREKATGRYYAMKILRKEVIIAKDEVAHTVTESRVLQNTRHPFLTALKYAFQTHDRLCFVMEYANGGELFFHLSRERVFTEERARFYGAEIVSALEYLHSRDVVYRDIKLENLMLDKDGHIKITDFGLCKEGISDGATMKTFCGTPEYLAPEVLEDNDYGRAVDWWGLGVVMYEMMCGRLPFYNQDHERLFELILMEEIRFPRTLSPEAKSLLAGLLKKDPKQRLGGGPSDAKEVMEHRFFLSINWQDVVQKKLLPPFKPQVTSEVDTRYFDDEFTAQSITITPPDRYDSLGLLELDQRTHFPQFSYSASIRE", "assay": "Binding affinity to human AKT2 at 500 nM by cell-based competition binding assay relative to control in presence of DTT", "in_short": "as §1"}, "[5]": {"target": "T2, Tyrosine-protein kinase ZAP-70 (Homo sapiens) (UniProt P43403)", "T2 sequence (whole entry)": "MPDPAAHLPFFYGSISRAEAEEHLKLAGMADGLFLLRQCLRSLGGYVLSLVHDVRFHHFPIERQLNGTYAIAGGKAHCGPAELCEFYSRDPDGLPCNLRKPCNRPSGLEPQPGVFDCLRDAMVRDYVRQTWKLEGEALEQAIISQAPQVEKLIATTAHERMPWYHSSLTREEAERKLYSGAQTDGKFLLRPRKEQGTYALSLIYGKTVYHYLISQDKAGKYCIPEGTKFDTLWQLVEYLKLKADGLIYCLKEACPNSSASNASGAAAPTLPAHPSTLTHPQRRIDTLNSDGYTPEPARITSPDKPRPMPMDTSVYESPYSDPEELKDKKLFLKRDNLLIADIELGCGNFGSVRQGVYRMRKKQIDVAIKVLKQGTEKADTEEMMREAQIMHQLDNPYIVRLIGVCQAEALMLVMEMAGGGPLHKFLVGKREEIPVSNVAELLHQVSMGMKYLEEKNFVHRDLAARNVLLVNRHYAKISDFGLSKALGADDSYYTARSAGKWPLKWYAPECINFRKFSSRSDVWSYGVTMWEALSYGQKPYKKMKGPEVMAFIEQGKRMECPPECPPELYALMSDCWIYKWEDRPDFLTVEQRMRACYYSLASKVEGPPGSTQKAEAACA", "assay": "Ratio of staurosporine to compound binding affinity to human ZAP70 in presence of DTT"}, "[6]": {"target": "RAF proto-oncogene serine/threonine-protein kinase (Homo sapiens) (UniProt P04049)", "sequence (P04049 whole entry)": "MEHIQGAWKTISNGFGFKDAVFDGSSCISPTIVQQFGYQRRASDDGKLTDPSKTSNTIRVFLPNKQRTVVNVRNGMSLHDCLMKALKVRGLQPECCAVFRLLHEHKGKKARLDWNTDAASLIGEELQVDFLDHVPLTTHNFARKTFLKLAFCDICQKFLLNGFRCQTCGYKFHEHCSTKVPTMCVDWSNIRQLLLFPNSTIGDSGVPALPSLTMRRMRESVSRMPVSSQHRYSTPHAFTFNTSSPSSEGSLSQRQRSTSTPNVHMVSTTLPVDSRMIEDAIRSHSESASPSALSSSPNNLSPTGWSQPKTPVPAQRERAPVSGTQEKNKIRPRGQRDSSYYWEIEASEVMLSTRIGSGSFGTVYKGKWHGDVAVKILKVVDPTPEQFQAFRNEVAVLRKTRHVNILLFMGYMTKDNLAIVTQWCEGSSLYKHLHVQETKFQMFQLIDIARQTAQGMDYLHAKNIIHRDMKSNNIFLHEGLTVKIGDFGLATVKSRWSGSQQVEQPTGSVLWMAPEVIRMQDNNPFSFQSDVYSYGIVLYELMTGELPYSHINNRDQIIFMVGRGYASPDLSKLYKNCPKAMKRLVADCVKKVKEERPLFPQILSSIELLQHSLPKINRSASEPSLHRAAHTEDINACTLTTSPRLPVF", "assay": "Binding affinity to human RAF1 at 200 nM by cell-based competition binding assay relative to control in presence of DTT"}, "[7]": {"target": "T3, Activin receptor type-1B (Homo sapiens) (UniProt P36896)", "T3 sequence (whole entry)": "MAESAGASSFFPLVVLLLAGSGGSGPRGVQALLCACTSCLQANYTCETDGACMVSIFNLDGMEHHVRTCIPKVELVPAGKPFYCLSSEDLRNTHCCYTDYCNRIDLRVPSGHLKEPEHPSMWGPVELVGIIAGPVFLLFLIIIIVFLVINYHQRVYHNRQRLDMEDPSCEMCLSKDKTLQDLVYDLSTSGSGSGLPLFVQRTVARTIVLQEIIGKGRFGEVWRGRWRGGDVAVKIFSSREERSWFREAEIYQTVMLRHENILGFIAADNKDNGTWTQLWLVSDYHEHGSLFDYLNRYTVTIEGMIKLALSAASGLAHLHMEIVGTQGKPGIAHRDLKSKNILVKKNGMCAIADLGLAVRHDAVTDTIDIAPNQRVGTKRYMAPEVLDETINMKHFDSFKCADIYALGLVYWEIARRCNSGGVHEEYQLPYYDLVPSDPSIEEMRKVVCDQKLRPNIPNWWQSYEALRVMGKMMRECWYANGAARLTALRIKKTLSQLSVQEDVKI", "assay": "Binding affinity to human ACVR1B at 200 nM by cell-based competition binding assay relative to control in presence of DTT", "in_short": "as §1"}, "[8]": {"target": "Phosphatidylinositol 4-phosphate 3-kinase C2 domain-containing subunit beta (Homo sapiens) (UniProt O00750)", "sequence (O00750 whole entry, the tested form may be a part)": "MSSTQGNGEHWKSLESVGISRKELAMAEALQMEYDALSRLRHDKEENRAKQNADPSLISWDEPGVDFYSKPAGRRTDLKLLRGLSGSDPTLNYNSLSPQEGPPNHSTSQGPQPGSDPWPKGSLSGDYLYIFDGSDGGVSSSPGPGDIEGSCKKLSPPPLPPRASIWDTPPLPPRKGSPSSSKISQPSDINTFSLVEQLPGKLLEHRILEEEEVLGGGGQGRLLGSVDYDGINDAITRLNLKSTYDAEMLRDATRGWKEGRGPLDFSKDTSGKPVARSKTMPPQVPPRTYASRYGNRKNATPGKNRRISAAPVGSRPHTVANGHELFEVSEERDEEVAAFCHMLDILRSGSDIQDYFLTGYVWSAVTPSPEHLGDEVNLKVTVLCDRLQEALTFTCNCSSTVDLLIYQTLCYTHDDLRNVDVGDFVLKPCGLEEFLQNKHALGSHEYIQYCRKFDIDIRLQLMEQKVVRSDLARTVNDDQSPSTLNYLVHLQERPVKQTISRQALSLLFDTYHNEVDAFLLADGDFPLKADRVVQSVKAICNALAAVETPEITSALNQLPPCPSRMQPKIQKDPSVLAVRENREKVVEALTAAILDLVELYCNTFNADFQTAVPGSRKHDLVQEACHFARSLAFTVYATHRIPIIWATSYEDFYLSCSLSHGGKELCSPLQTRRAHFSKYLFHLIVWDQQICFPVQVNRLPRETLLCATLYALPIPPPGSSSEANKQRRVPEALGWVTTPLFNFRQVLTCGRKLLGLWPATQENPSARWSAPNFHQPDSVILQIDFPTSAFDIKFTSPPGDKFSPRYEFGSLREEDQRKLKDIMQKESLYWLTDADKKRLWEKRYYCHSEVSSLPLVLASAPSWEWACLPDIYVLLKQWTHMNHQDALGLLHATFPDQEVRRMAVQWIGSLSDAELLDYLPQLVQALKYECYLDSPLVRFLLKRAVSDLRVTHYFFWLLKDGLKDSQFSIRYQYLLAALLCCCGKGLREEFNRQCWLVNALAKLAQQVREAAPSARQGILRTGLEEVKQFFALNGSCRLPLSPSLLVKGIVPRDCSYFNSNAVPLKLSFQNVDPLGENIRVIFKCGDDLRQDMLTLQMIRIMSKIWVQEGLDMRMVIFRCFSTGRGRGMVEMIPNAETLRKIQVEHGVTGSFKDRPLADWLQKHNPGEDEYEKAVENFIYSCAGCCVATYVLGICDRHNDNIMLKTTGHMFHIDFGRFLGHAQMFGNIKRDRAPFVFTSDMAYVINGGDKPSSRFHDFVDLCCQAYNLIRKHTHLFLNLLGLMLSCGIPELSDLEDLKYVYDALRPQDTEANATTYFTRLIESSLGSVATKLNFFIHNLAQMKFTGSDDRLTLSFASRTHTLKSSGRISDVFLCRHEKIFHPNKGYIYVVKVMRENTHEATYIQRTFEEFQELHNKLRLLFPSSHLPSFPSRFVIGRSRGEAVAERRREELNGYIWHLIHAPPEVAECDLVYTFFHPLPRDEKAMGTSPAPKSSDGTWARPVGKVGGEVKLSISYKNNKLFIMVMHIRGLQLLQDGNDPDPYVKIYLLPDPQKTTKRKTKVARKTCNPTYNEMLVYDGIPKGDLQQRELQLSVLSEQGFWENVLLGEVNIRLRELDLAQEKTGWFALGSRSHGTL", "assay": "Binding affinity to human PIK3C2beta at 200 nM by cell-based competition binding assay relative to control in presence of DTT"}, "[9]": {"target": "MAP/microtubule affinity-regulating kinase 3 (Homo sapiens) (UniProt P27448)", "sequence (P27448 whole entry, looked up)": "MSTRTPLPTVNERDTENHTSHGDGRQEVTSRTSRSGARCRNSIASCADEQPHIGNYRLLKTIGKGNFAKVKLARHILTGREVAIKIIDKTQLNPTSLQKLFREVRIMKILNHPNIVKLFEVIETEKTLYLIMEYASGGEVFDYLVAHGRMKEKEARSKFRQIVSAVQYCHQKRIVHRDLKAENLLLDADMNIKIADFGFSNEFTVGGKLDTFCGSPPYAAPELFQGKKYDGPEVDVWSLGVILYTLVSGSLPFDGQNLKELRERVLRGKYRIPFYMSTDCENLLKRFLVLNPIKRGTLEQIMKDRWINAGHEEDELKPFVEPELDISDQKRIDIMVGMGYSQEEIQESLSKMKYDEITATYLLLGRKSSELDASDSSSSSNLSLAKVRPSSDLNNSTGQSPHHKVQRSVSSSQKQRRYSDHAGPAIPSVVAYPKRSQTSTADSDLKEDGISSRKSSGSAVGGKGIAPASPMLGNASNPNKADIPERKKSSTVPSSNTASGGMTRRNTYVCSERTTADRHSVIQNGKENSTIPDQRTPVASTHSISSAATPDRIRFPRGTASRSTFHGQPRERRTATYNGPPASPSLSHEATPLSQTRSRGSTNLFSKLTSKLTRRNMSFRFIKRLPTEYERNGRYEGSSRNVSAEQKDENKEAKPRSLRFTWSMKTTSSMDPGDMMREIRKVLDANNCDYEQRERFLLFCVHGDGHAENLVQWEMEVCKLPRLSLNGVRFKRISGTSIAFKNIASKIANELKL", "assay": "Binding affinity to human MARK3 at 50 nM by cell-based competition binding assay relative to control in presence of DTT", "in_short": "(§2)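 Competition binding screen (Ambit) across a panel of 90 kinases, scoring test ligand displacement of each kinase's binding relative to control. The screen ran under reducing conditions with 7.5 mM DTT.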"}, "[10]": {"target": "Tyrosine-protein kinase JAK2 (Homo sapiens) (UniProt O60674)", "assay": "Binding affinity to human JAK2 kinase domain 2 at 50 nM by cell-based competition binding assay relative to control in presence of DTT", "in_short": "as §2"}, "[11]": {"target": "Cyclin-dependent kinase 19 (Homo sapiens) (UniProt Q9BWU1)", "sequence (Q9BWU1 whole entry)": "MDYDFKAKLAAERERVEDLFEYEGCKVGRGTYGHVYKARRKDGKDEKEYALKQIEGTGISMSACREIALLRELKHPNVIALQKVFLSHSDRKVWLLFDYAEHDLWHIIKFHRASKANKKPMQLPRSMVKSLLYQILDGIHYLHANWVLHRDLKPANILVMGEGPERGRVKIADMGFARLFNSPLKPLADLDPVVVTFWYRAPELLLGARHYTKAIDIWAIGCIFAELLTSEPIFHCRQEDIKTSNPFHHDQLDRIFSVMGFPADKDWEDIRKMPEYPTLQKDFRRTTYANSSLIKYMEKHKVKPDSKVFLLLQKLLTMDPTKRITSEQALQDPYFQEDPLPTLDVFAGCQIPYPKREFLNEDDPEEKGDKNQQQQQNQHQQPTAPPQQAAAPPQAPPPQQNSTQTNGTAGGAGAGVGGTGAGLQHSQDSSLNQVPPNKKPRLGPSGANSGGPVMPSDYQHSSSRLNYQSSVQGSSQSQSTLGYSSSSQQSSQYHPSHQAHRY", "assay": "Binding affinity to human CDK11 at 50 nM by cell-based competition binding assay relative to control in presence of DTT", "in_short": "as §1"}, "[12]": {"target": "RAF proto-oncogene serine/threonine-protein kinase (Homo sapiens) (UniProt P04049)", "assay": "Binding affinity to human RAF1 at 50 nM by cell-based competition binding assay relative to control in presence of DTT"}, "[13]": {"target": "Tyrosine-protein kinase ABL1 (Homo sapiens) (UniProt P00519)", "assay": "Binding affinity to human ABL1 at 50 nM by cell-based competition binding assay relative to control in presence of DTT", "in_short": "as §1"}},
  "note": "*1 amine or outer side, *2 acyl side, *3 side chain or, on linkers, in order; H or OH if unused. Where a SMILES comes first, the peptide text is derived from it. Bridges are numbered along the chain shown (N, C = ends). [ ]: non-standard residue; d: D form. The star is where a group is joined. Staurosporine = CO[C@@H]1[C@H](N(C)*)C[C@H]2O[C@]1(C)n1c3ccccc3c3c4c(c5c6ccccc6n2c5c31)C(=O)NC4; Suc = O=C(CCC(=O)[*:2])[*:1]; Dap = NC[C@H](N)C(=O)O; βAla = NCCC(=O)O",
  "data": [
    {"molecule": "CO[C@@H]1[C@H](N(C)C(=O)CCC(=O)NCCC(=O)NCCC(=O)NCCC(N)=O)C[C@H]2O[C@]1(C)n1c3ccccc3c3c4c(c5c6ccccc6n2c5c31)C(=O)NC4", "values": [
      {"measurement": "Activity", "setting": "[1]", "result": 8, "unit": "%"},
      {"measurement": "Activity", "setting": "[2]", "result": 100, "unit": "%"},
      {"measurement": "Activity", "setting": "[3]", "result": 18, "unit": "%"},
      {"measurement": "Activity", "setting": "[4]", "result": 37, "unit": "%"},
      {"measurement": "Selectivity ratio", "setting": "[5]", "result": 3}
    ]},
    {"molecule": "CO[C@@H]1[C@H](N(C)C(=O)CCC(=O)NCCC(=O)NCCC(=O)NCCC(=O)NCCC(=O)NCCC(=O)NCCC(=O)NCCC(=O)N[C@H]2CSSC[C@@H](C(=O)NCC(N)=O)NC(=O)CNC(=O)[C@H](Cc3ccccc3)NC(=O)[C@H](C(C)C)NC(=O)[C@H](CCCNC(=N)N)NC(=O)[C@H](Cc3ccccc3)NC(=O)[C@H](C(C)C)NC2=O)C[C@H]2O[C@]1(C)n1c3ccccc3c3c4c(c5c6ccccc6n2c5c31)C(=O)NC4", "note": "({Staurosporine-Suc-βAla-βAla-βAla-βAla-βAla-βAla-βAla}-CVFRVFGCG-NH2; disulfide 1-8)", "values": [
      {"measurement": "Activity", "setting": "[6]", "result": 89, "unit": "%"},
      {"measurement": "Activity", "setting": "[7]", "result": 95, "unit": "%"},
      {"measurement": "Activity", "setting": "[8]", "result": 100, "unit": "%"}
    ]},
    {"molecule": "CO[C@@H]1[C@H](N(C)C(=O)CCC(=O)NCCC(=O)NCCC(=O)NCCC(=O)NCCC(=O)NCCC(=O)NCCC(=O)NCCC(=O)N[C@H]2CNC(=O)C[C@@H](C(N)=O)NC(=O)CNC(=O)[C@H](Cc3ccccc3)NC(=O)[C@H](C(C)C)NC(=O)[C@H](CCCNC(=N)N)NC(=O)[C@H](Cc3ccccc3)NC(=O)[C@H](C(C)C)NC2=O)C[C@H]2O[C@]1(C)n1c3ccccc3c3c4c(c5c6ccccc6n2c5c31)C(=O)NC4", "note": "({Staurosporine-Suc-βAla-βAla-βAla-βAla-βAla-βAla-βAla}-[Dap]VFRVFGD-NH2; lactam 1-8)", "values": [
      {"measurement": "Activity", "setting": "[9]", "result": 61, "unit": "%"},
      {"measurement": "Activity", "setting": "[10]", "result": 42, "unit": "%"},
      {"measurement": "Activity", "setting": "[11]", "result": 100, "unit": "%"},
      {"measurement": "Activity", "setting": "[12]", "result": 100, "unit": "%"},
      {"measurement": "Activity", "setting": "[13]", "result": 94, "unit": "%"}
    ]}
  ]
}
